Source: PubChem (Johns Hopkins Ion Channel Center)
This is a sample that favours compounds with a hit; in the whole collection about 2.3% have one here.
TRPC4 block: TRPC4 (mouse) channel inhibition; hit rate 0.39% among 300,000; B-score at 10 µM; AID 2247; Q9QUQ5; HEK293 TRPC4beta/mu-opioid, DAMGO-evoked Fluo4 calcium flux; hits give low values;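 active means B-score over 3 SD under the library average, no early fluorescence shift, positive overall ratio signal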
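material = TRPC4beta/mu-opioid receptor HEK293 cell line | probe or stimulus = sequential submaximal and maximal DAMGO stimulation | compound dosing = one concentration per compound | measured by = Fluo4 Ca2+ flux fluorescence | evaluation = integrated fluorescence ratio relative to baseline, converted to per-well B score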
TRPC4 act: TRPC4 (mouse) channel activation | Q9QUQ5 | HEK293 TRPC4beta/mu-opioid, Fluo4 calcium fluorescence; hits give high values | B-score at 10 µM | hit rate 0.49% among 310,000;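 active means B-score above 5 SD of library B-scores, and initial fluorescence ratio not above library mean plus 5 SD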;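 further: positive B-score marks a calcium rise read as TRPC4 activation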
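Technique: kinetic Fluo4 calcium fluorescence; Test system: TRPC4beta and mu-opioid receptor HEK293 stable cells; Measure: B-scored integrated calcium fluorescence ratio; Benchmarks: low control buffer alone, high control maximal DAMGO; Schedule: 45 min room-temperature Fluo4 loading, 110 s read.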
TRPC4 PAM: TRPC4 (mouse) allosteric potentiation; hit rate 0.42% among 310,000; HEK293 TRPC4beta/mu-opioid, DAMGO EC20, Fluo-4 Ca2+ flux; hits give high values; Q9QUQ5; B-score at 10 µM;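 active means B-score of calcium response area above 5 SD of library B-scores, with initial fluorescence ratio within 5 SD of library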;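 further: B-score of integrated fluorescence ratio over time as area under calcium response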
TRPC6 activator: mouse TRPC6 channel activation. Q61143. HEK293-TRPC6 membrane potential dye fluorescence; hits give high values. B-score at 10 µM. hit rate 0.13% among 310,000;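 active means B-score of the integrated fluorescence ratio above library mean plus 3 SD, and starting fluorescence ratio within library mean plus 5 SD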;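 further: higher score means more depolarization so channel activation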
Target sequence (Q61143 whole entry, looked up): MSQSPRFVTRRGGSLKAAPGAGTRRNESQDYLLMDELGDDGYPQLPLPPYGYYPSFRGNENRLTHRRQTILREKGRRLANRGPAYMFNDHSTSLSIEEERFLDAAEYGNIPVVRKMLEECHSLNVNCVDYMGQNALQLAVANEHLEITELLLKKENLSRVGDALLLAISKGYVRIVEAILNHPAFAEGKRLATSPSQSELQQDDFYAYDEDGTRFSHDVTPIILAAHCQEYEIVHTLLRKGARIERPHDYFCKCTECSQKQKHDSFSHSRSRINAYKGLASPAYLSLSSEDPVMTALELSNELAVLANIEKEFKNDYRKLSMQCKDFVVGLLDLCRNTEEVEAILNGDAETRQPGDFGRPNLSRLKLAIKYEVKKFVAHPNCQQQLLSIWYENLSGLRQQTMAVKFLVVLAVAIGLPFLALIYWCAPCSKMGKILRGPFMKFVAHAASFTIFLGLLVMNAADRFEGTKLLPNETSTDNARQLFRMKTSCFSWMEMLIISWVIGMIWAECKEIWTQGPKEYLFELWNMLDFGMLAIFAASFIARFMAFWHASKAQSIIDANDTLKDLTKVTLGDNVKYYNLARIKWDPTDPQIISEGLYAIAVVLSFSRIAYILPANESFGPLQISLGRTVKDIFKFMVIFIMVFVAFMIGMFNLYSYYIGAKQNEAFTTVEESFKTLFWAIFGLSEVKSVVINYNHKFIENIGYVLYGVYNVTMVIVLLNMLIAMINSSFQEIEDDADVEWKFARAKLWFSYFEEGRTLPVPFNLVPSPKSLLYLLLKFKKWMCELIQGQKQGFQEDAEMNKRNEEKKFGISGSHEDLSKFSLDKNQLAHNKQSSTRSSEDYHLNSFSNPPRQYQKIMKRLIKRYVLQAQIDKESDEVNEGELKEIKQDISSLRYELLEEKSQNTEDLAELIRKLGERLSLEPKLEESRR
TRPC6 inhibitor: mouse TRPC6 channel inhibition | Q61143 | HEK293-TRPC6, membrane potential dye, ACh-evoked depolarization; hits give low values | B-score at 10 µM | hit rate 1.1% among 310,000;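 active means B-score under library mean minus 3 SD, initial fluorescence not abnormally high, positive integrated signal ratio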;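 further: B-score derived from integrated fluorescence ratio over the kinetic read; more negative B-score means stronger inhibition of depolarization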
* = called active by the depositor; i = inactive; · = not tested or not shown.

SMILES | TRPC4 block | TRPC4 act | TRPC4 PAM | TRPC6 activator | TRPC6 inhibitor
Cn1c(NCc2ccccc2Cl)nc2ccccc21 | i | i | i | i | i
CCOc1ccc(C(C)(C)C)cc1S(=O)(=O)N1CC(C)OC(C)C1 (stereo not given) | i | i | i | i | i
Cc1ccc(C(=O)OCC(=O)N2CCc3ccccc32)cc1 | i | i | 11* | i | i
COc1ccc(Cc2nc3ccccc3[nH]2)cc1OC | i | i | i | i | i
COC(=O)CC(NC(=S)NC(=O)c1ccccc1)c1ccc(Br)cc1 (stereo not given) | i | i | 72* | i | i
COc1ccc(CCNc2oc(-c3ccc(OC)c(OC)c3)nc2C#N)cc1 | i | i | i | i | i
N=C1c2ccccc2CN1NC(=O)c1cccc(S(=O)(=O)N2CCCCC2)c1 | i | 49* | i | i | i
O=C(c1sc2ccccc2c1Cl)N(Cc1cccs1)C1CCS(=O)(=O)C1 (stereo not given) | i | 120* | i | i | i
COC(=O)CSc1nnc2n(C3CCCCC3)c(=O)c3c4c(sc3n12)CCCC4 | -6* | i | i | i | i
Cc1ccc(Nc2n[nH]c(C)c2[N+](=O)[O-])cc1 | i | i | i | i | i
Cc1cc(C(=O)CN2C(=O)NC3(CCCc4sccc43)C2=O)c(C)n1-c1ccc(Cl)cc1 (stereo not given) | i | i | 10* | i | i
C=CCc1ccccc1OCC(O)CN1CCOCC1 (stereo not given) | i | i | i | i | i
O=C(CN1CCN(c2ccc([N+](=O)[O-])cc2)CC1)c1ccccc1 | i | i | 11* | i | i
COCCn1c(SCC(=O)Nc2ccccc2OC)nc2c([nH]c3ccccc32)c1=O | -7* | i | i | i | i
CCOc1cc(Br)ccc1S(=O)(=O)N1CC(C)OC(C)C1 (stereo not given) | i | 43* | i | i | i
CC(C)Cn1c(N)c(C(=O)COC(=O)CCc2nc3ccccc3s2)c(=O)n(C)c1=O | i | i | i | i | i
COc1ccc2nc(NS(=O)(=O)c3ccc(NC(C)=O)cc3)sc2c1 | -7* | 122* | i | i | i
Cc1ccccc1C(=O)NNC(=S)NC(=O)c1cccs1 | i | 159* | i | i | i
CN1CCN(S(=O)(=O)c2ccc(Br)c3ccccc23)CC1 | i | i | 49* | i | i
COc1ccc(CCn2c(N)c(C#N)c3nc4ccccc4nc32)cc1OC | -6* | i | i | i | i
Cc1ccc(-n2cccn2)c(CN2CCCC(CNC(=O)c3ccc(F)cc3)C2)c1 (stereo not given) | i | i | i | i | i
C=CCc1ccccc1OCC(CN1CCCCC1)OC(C)=O (stereo not given) | -6* | i | i | i | i
O=C(Cc1ccccc1[N+](=O)[O-])OCc1cccc([N+](=O)[O-])c1 | -6* | i | i | i | i
Cc1cc(Cl)ccc1OC(C)C(=O)Nc1ccccc1N1CCOCC1 (stereo not given) | i | i | 22* | i | i
O=S(=O)(NCc1ccccc1)c1ccc(NC(=S)NCc2ccco2)cc1 | i | i | i | i | i
SMILES | TRPC4 block | TRPC4 act | TRPC4 PAM | TRPC6 activator | TRPC6 inhibitor
Cc1nc(N/N=C/c2ccccc2)nc(N(C)c2ccccc2)c1[N+](=O)[O-] | i | i | i | i | i
COc1cc(C(=O)NCC(=O)NC(C)CCc2ccccc2)cc(OC)c1OC (stereo not given) | i | i | i | i | i
Cc1ccc(NC(=O)CCNS(=O)(=O)c2ccc3c(c2)CCC(=O)N3)c(Br)c1 | i | i | i | i | i
Nc1ccccc1C(=O)NC1CCCNC1=O (stereo not given) | i | i | i | i | i
CN(C)c1ccc(NC(=O)CSc2nnc(-c3ccco3)c(-c3ccco3)n2)cc1 | i | i | i | i | -5.05*
CN(Cc1cnn(C)c1)C(=O)c1ccc(OC2CCN(CCc3ccccc3)CC2)cc1 | -6* | i | i | i | i
Cc1ccc(S(=O)(=O)Nc2ccc3c(c2)nc(CN2CCCC2)n3C)cc1 | i | 44* | i | i | i
CCn1c(NC2CCCCC2)nc2ccccc21 | -6* | i | i | i | i
Cc1ccccc1Nc1c(-c2ccc(N3CCOCC3)cc2)nc2cnccn12 | i | i | i | i | i
CC1CCC(C(=O)c2c(O)c3ccccc3oc2=O)CC1 (stereo not given) | i | 44* | i | i | i
CCOc1ccc(S(=O)(=O)N2CCCCC2)c(C)c1C | i | i | 14* | i | i
COc1ccc(CC(NC(C)=O)C(=O)NC2CCN(c3ncccc3[N+](=O)[O-])CC2)cc1 (stereo not given) | i | i | i | i | i
CC(=O)N1CCCc2ccc(NS(=O)(=O)c3ccc(C)c(C)c3)cc21 | i | i | i | i | i
CC(C)(C)c1ccc(OCCC(=O)OCC(=O)Nc2ccc(N3CCOCC3)cc2)cc1 | i | i | i | i | i
Cc1oc(-c2ccccc2Cl)nc1CS(=O)CC(=O)NCCCN1CC(C)CC(C)C1 (stereo not given) | i | 95* | i | i | i
Clc1ccccc1OCCCCN1CCNCC1 | i | i | 12* | i | i
O=C(C1CCN(c2nnc(-n3cccc3)s2)CC1)N1CCN(Cc2ccc3c(c2)OCO3)CC1 | i | i | i | i | i
CCn1c2ccc(C)cc2c2nnc(SCCN3CCOCC3)nc21 | i | i | i | i | i
O=C(NCCCN1CCN(c2ccccc2)CC1)Nc1ccccc1C(F)(F)F | -6* | i | i | i | i
CN(C)C(CNC(C(=O)Nc1ccc(F)cc1)c1ccccc1)c1ccccc1 (stereo not given) | i | 139* | i | i | i
CN(Cc1nccn1C)C(=O)CC1C(=O)NCCN1Cc1ccc(F)cc1Cl (stereo not given) | i | i | i | i | i
Cc1c(N)c(C(C)(C)C)cc(C(C)(C)C)c1[N+](=O)[O-] | -6* | i | i | i | i
CCn1c(-c2ccc(N)cc2)nc2ccccc21 | i | 71* | i | i | i
CCOC(=O)c1cnc2c(C)c(Cl)ccc2c1NCCCN1CCOCC1 | i | i | i | i | i
Cc1csc(CN(C)C(=O)CC2C(=O)NCCN2Cc2ccc(Cl)c(F)c2)n1 (stereo not given) | i | i | 12* | i | i
CS(=O)(=O)N1CCC(C(=O)Nc2ccc(F)cc2)CC1 | i | i | i | i | i
